According to ChEMBL document CHEMBL4411310, “Identification of a novel DGKα inhibitor for XLP-1 therapy by virtual screening” (Eur J Med Chem, 2019):
One block for each compound: values may come before it. Activity calls are given as the source filed them. No cut-off for these calls is given here.

Assays:
[1] = biological target: T1, Diacylglycerol kinase alpha (Homo sapiens, UniProt P23743); experiment: Inhibition of OST-tagged DGKalpha (unknown origin) expressed in MDCK cell homogenates assessed as residual activity at 100 uM using DAG as substrate measured after 5 mins in presence of [gamma-32P]ATP by TLC analysis relative to control; type: cell-free
[2] = biological target: Diacylglycerol kinase alpha (Sus scrofa, UniProt P20192); experiment: Inhibition of pig FLAG3-tagged DGKalpha expressed in African green monkey COS7 cells using 1,2-dioleoyl-sn-glycerol as substrate measured after 30 mins by ADP-Glo luminescence assay
[3] = biological target: T1, Diacylglycerol kinase alpha; experiment: Inhibition of DGKalpha in PHA-induced human Jurkat cells harboring SAP ShRNA assessed as restoration of restimulation-induced cell death at 1 uM measured after 24 hrs by trypan blue exclusion method; type: cell-based
Outline: (§1)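 SAP-shRNA or control-shRNA Jurkat cells, 0.5 × 10^5 cells/well in triplicate, in wells left uncoated or precoated for 24 h at 4 °C with anti-CD3 OKT3 (50 μg/ml) or PHA-P (50 μg/ml). Inhibitor at 1 μM or DMSO control for 24 h. Live cells counted by trypan blue exclusion; % cell loss versus untreated controls. At least three experiments.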

[4] = biological target: T1, Diacylglycerol kinase alpha; experiment: Inhibition of DGKalpha in OKT3-induced human T cells harboring SAP SiRNA assessed as restoration of restimulation-induced cell death at >=5 uM preincubated for 30 mins followed by OKT3 stimulation and measured 24 hrs post dose by propidium iodide staining based flow cytometry
Outline: (§2)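 PBL from healthy donors, activated with anti-CD3/CD28 and then kept in IL-2. siRNA (SAP or control, 200 pmol) delivered by nucleofection, then 4 days in IL-2. 10^5 cells/well in triplicate; inhibitor (1, 5, 10 μM) added 30 min before OKT3 restimulation (1–500 ng/ml) for 24 h. PI staining, fixed 30 s flow acquisition; % cell loss.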

[5] = test system: Serotonin (5-HT) receptor; experiment: Antagonist activity at serotonin receptor in human PBMC assessed as inhibition of PMA-stimulated superoxide anion generation at 10 uM preincubated for 1 hr followed by PMA-stimulation and measured after 30 mins by spectrophotometric method; details: 0.5 h
[6] = biological target: T-cell receptor (Homo sapiens) (UniProt P04437+P01848+P04435+P03979); experiment: Effect on TCR signaling in OKT3-induced human T-cells harboring SiRNA assessed as restoration of restimulation-induced cell death at 1 to 10 uM preincubated for 30 mins followed by OKT3 stimulation and measured 24 hrs post dose by propidium iodide staining based flow cytometry; outline: as §2
[7] = biological target: T1, Diacylglycerol kinase alpha; experiment: Inhibition of DGKalpha in OKT3-induced human Jurkat cells harboring SAP ShRNA assessed as restoration of restimulation-induced cell death at 1 uM measured after 24 hrs by trypan blue exclusion method; type: cell-based; outline: as §1
Jurkat = experiment: Cytotoxicity against human Jurkat cells assessed as reduction in cell viability at 1 uM after 24 hrs by trypan blue exclusion assay; type: cell-based; outline: as §1
[8] = biological target: Diacylglycerol kinase zeta (Homo sapiens) (UniProt Q13574); experiment: Inhibition of DGKzeta (unknown origin) expressed in human 293T cells at 100 uM using DAG as substrate measured after 5 mins in presence of [gamma-32P]ATP by TLC analysis
Outline: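 293T cells transiently transfected with the DGKζ plasmid or empty vector; homogenates collected 48 h later. Compound at 100 μM. Reaction run 5 min at 27 °C with saturating 1,2-dioleoyl-sn-glycerol, γ32P-ATP plus 25 μM unlabelled ATP, and MgCl2, at pH 8. Stopped with HCl, lipids extracted and separated by TLC, read by phosphorimaging. At least three experiments in triplicate.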

[9] = biological target: T1, Diacylglycerol kinase alpha; experiment: Inhibition of DGKalpha expressed in 293T cell homogenates at 100 uM using DAG as substrate measured after 5 mins in presence of [gamma-32P]ATP by TLC analysis relative to control
[10] = biological target: T1, Diacylglycerol kinase alpha; experiment: Inhibition of OST-tagged DGKalpha (unknown origin) expressed in MDCK cell homogenates using DAG as substrate measured after 5 mins in presence of [gamma-32P]ATP by TLC analysis; type: cell-free
Outline: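 Doxycycline-induced (1 μg/ml, 2 days) MDCK cells expressing OST-DGKα, homogenized in Hepes pH 8 buffer with EDTA, EGTA, vanadate and protease inhibitors. Initial velocity measured 5 min at 27 °C with saturating 1,2-dioleoyl-sn-glycerol and γ32P-ATP plus 25 μM unlabelled ATP and MgCl2. Stopped with HCl, lipids extracted, separated by TLC, radioactive phosphatidic acid quantified by imager. IC50 from 0.1–100 μM, ≥3 experiments, normalized fit.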

[11] = Solubility of the compound in DMSO; type: physicochemical
[12] = biological target: T1, Diacylglycerol kinase alpha; experiment: Inhibition of DGKalpha in OKT3-induced human T cells harboring SAP siRNA assessed as restoration of TCR-induced NR4A3 upregulation at 10 uM after 4 hrs by RT-PCR analysis; type: cell-based
Outline: (§3)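 Activated PBL transfected with SAP or control siRNA, 4 days in culture. Restimulated with OKT3 (10 μg/ml), with or without inhibitor at 10 μM. After 4 h, NR4A1 and NR4A3 measured by TaqMan qPCR normalised to GUSB. At least four independent experiments.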

[13] = biological target: T1, Diacylglycerol kinase alpha; experiment: Inhibition of DGKalpha in OKT3-induced human T cells harboring SAP SiRNA assessed as restoration of restimulation-induced cell death at 1 to 10 uM preincubated for 30 mins followed by OKT3 stimulation and measured 24 hrs post dose by propidium iodide staining based flow cytometry; outline: as §2
[14] = biological target: T1, Diacylglycerol kinase alpha; experiment: Inhibition of DGKalpha in OKT3-induced human T cells harboring SAP siRNA assessed as restoration of TCR-induced NR4A1 upregulation at 10 uM after 4 hrs by RT-PCR analysis; type: cell-based; outline: as §3
T-cell = experiment: Cytotoxicity against human T cells assessed as cell death at 1 to 10 uM measured after 24 hrs propidium iodide staining based flow cytometry; outline: as §2
[15] = biological target: Diacylglycerol kinase alpha (Rattus norvegicus, UniProt P51556); experiment: Inhibition of rat FLAG-tagged DGKalpha expressed in HEK293T cells using DAG as substrate measured after 15 mins in presence of [gamma-32P]ATP by scintillation counting method
[16] = biological target: T1, Diacylglycerol kinase alpha; experiment: Inhibition of DGKalpha in human erythrocytes using OAG as substrate preincubated for 1 min followed by OAG addition and measured after 8 mins in presence of [gamma-32P]ATP; type: cell-based
[17] = biological target: T2, 5-hydroxytryptamine receptor 2C (Homo sapiens, UniProt P28335); experiment: Binding affinity to 5HT2C receptor (unknown origin)
T2 sequence (P28335 whole entry): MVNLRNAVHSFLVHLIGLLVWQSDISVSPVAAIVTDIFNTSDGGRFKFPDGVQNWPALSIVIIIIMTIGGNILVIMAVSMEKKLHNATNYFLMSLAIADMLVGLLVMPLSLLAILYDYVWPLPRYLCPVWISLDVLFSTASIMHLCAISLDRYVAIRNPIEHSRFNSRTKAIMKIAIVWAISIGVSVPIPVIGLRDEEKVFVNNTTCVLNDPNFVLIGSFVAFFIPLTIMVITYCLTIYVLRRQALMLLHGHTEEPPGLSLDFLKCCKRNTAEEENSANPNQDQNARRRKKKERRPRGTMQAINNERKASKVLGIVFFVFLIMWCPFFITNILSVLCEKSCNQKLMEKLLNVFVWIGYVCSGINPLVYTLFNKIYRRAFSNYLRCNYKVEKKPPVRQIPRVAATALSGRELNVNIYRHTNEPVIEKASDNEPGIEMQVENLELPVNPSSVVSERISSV

Sequence of Diacylglycerol kinase alpha (Sus scrofa, UniProt P20192) (P20192 whole entry): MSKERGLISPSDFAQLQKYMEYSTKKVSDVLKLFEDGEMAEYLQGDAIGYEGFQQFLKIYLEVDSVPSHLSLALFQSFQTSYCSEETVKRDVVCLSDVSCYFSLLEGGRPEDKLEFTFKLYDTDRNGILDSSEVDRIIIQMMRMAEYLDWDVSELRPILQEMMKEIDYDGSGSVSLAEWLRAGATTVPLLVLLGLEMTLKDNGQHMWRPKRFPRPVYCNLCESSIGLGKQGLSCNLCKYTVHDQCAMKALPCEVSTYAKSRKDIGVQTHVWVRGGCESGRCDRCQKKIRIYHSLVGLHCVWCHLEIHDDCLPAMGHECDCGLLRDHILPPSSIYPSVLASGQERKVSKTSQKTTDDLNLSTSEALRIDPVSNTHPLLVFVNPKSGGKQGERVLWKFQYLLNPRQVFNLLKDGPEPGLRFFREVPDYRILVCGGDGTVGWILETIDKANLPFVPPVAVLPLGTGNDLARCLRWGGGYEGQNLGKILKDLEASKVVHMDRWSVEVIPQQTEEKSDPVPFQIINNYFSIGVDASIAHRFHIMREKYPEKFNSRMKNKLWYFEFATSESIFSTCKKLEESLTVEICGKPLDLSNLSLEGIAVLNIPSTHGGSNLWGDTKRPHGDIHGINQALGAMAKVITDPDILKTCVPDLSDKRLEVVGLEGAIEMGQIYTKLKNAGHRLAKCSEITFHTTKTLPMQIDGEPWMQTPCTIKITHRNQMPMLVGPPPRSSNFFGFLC
T1 sequence (P23743 whole entry): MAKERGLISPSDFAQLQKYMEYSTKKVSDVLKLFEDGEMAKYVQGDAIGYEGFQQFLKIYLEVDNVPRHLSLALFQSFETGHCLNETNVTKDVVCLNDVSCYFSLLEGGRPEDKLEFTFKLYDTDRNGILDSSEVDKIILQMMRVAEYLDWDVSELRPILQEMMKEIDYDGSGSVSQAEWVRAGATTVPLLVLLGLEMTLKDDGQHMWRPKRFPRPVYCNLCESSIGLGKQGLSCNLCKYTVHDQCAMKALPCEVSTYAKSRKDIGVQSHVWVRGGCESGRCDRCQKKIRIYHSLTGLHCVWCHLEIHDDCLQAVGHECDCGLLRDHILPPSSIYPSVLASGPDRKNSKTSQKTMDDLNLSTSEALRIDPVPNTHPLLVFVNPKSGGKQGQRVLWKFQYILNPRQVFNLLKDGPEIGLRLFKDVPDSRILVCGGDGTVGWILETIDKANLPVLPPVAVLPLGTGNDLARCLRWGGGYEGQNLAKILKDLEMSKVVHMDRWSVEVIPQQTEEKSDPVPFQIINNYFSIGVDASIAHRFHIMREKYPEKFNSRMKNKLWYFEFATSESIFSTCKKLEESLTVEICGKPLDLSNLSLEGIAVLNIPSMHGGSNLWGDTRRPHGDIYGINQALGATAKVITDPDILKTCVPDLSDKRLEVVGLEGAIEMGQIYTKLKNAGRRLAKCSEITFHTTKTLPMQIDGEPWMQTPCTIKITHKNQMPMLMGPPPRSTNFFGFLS
Sequence of Diacylglycerol kinase zeta (Homo sapiens) (Q13574 whole entry): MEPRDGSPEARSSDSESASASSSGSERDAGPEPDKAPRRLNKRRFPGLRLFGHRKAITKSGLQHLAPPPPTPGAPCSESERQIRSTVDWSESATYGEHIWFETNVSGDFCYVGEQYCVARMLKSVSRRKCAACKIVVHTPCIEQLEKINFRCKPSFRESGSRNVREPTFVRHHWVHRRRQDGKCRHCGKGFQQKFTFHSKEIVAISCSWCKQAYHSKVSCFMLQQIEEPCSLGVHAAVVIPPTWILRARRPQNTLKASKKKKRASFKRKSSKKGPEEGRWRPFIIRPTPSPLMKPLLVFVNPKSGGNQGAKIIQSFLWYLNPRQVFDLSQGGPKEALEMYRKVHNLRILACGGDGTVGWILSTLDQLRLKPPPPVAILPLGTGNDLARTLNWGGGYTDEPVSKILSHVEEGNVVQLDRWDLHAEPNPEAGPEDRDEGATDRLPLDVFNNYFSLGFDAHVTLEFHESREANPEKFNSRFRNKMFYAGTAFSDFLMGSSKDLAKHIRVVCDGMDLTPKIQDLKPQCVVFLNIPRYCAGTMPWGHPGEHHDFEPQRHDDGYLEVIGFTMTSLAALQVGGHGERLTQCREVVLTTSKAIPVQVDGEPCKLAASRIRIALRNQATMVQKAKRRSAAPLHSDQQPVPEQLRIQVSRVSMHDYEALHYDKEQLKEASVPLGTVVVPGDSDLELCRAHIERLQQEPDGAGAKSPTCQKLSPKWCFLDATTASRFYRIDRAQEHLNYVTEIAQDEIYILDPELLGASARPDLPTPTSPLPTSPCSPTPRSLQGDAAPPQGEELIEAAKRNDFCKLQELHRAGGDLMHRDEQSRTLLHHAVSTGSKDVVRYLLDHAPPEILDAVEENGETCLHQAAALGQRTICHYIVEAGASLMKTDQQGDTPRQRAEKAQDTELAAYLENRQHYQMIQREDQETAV
Sequence of Diacylglycerol kinase alpha (Rattus norvegicus, UniProt P51556) (P51556 whole entry): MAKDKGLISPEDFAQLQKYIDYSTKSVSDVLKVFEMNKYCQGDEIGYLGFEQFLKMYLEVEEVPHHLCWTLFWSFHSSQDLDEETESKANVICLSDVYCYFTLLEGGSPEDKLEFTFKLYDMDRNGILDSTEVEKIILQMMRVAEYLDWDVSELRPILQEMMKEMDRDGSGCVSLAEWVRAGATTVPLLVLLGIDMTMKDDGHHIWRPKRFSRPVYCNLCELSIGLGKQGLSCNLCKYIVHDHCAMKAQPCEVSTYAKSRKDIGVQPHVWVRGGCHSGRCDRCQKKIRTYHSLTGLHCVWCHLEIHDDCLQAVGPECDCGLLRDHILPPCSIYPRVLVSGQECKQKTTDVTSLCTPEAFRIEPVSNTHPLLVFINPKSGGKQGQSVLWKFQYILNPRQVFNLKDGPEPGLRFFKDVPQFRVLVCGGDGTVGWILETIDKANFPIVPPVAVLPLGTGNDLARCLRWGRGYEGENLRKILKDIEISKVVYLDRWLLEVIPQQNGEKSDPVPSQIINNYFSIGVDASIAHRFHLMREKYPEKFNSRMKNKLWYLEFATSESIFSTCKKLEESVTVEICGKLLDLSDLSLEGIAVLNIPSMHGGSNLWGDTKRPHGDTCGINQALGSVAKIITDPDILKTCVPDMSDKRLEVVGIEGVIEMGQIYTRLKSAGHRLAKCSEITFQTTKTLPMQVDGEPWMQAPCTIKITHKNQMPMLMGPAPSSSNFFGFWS

Structure (SMILES): COc1ccccc1N1CCN(CCCNc2cc(=O)n(C)c(=O)n2C)CC1
Activity [1]: 75%

Structure (SMILES): COc1ccccc1CCN1CCC(CN(C)C(=O)C2=CCCCC2)CC1
Activity [1]: 57%

Structure (SMILES): O=C1/C(=C\C=C\c2ccco2)SC(=S)N1NS(=O)(=O)c1ccccc1
IC50 [2]: 0.6 µM
inhibition [3]: Active
inhibition [4]: Active
inhibition (INH) [5]: Not Active
Activity [6]: Active
inhibition [7]: Active
Activity (Jurkat): Toxic

Structure (SMILES): O=c1c2ccccc2[nH]c(=S)n1CCN1CCC(=C(c2ccc(F)cc2)c2ccc(F)cc2)CC1 [DIACYLGLYCEROL KINASE INHIBITOR II]
IC50 [2]: 18 µM
Activity [1]: 28%
inhibition [8]: inactive
inhibition [9]: 81%
IC50 [10]: 10.6 µM

Structure (SMILES): Cc1nc2n(c(=O)c1CCN1CCC(c3noc4cc(F)ccc34)CC1)CCCC2 [RISPERIDONE]
solubility [11]: Insoluble

Structure (SMILES): Cc1ccc2c(C(=O)CN3CCN(C(=O)c4ccco4)CC3)c(C)[nH]c2c1
Activity [1]: 4%
inhibition [3]: Active
inhibition [8]: inactive
inhibition [12]: Active
inhibition [13]: Active
inhibition [14]: Active
Activity (T-cell): Non-Toxic
inhibition [9]: 93%
inhibition (INH) [5]: Not Active
Activity [6]: inactive
inhibition [7]: Active
Activity (Jurkat): Non-Toxic
IC50 [10]: 4.28 to 4.3 µM

Structure (SMILES): O=C(c1ccc(F)cc1)C1CCN(CCn2c(=O)[nH]c3ccccc3c2=O)CC1 [KETANSERIN]
inhibition [3]: Active
inhibition [13]: inactive
Activity (T-cell): Non-Toxic
inhibition (INH) [5]: Active
Activity [6]: inactive
inhibition [7]: Active
Activity (Jurkat): Non-Toxic

Structure (SMILES): Cc1nc2sccn2c(=O)c1CCN1CCC(=C(c2ccccc2)c2ccc(F)cc2)CC1
IC50 [2]: 25 µM
Activity [1]: 27%
inhibition [8]: inactive
IC50 [15]: 20 µM
IC50 [16]: 3.8 µM
inhibition [9]: 68%
IC50 [10]: 19.7 to 19.8 µM

Structure (SMILES): C/C=C(\C)[C@@H](OC(C)=O)[C@@H](C)C1=CC(=O)C2=C(O[C@]3(C)CC[C@H]4O[C@@H](C(C)(C)O)CC[C@]4(C)[C@H]3[C@@H]2O)C1=O [STEMPHONE]
Ki [16]: 3.32 µM

Structure (SMILES): Cc1nc2sccn2c(=O)c1CCN1CCC(=C(c2ccc(F)cc2)c2ccc(F)cc2)CC1 [RITANSERIN]
Activity [1]: 17%
inhibition [3]: Active
inhibition [13]: Active
inhibition [14]: Active
Activity (T-cell): Non-Toxic
Ki [17]: 0.00071 µM
inhibition (INH) [5]: Active
Activity [6]: inactive
inhibition [7]: Active
Activity (Jurkat): Non-Toxic
IC50 [10]: 16.7 µM

Structure (SMILES): O=C(Cc1cn2ccsc2n1)N1CCN(C(c2ccccc2)c2ccccc2)CC1
Activity [1]: 64%

Structure (SMILES): O=C(CN1CCC(n2nnc3ccccc32)CC1)N(C1CCCCC1)C1CCCCC1
solubility [11]: Insoluble

Structure (SMILES): CC[C@H](C)[C@@H](OC(C)=O)[C@@H](C)C1=CC(=O)C2=C(O[C@]3(C)CC[C@H]4O[C@@H](C(C)(C)O)CC[C@]4(C)[C@H]3[C@@H]2O)C1=O [COCHLIOQUINONE A]
Ki [16]: 2.26 µM

Structure (SMILES): O=C1C(=O)N(C2CCCC2)C(=O)N1CN1CCC(Cc2ccccc2)CC1
Activity [1]: 50%

Structure (SMILES): CCCCCCCC(=O)OCCOC(=O)CCCCCCC [ETHYLENE GLYCOL DIOCTANOATE]
Ki [16]: 58 µM

Structure (SMILES): O=C(CCCN1CCC(O)(c2ccc(Cl)cc2)CC1)c1ccc(F)cc1
Activity [1]: 62%

The next lines start with the values.

Activity [1]: 68%
Structure (SMILES): O=C1CC2(CCCC2)C(=O)N1CN1CCN(C(c2ccccc2)c2ccccc2)CC1

Activity [1]: 67%
Structure (SMILES): COc1ccccc1OCCCN1CCN(C(=O)c2ccc(=O)[nH]n2)CC1

Activity [1]: 68%
Structure (SMILES): O=C(NCC(=O)N1CCN(C(c2ccccc2)c2ccccc2)CC1)c1ccco1

Activity [1]: 49%
Structure (SMILES): O=c1c2ccccc2[nH]c(=S)n1CCN1CCN(Cc2ccccc2)CC1

Activity [1]: 39%
Structure (SMILES): O=c1c2ccccc2[nH]c(=S)n1CCCN1CCN(c2cccc(Cl)c2)CC1

Activity [1]: 75%
Structure (SMILES): O=C(Cn1cnc2sccc2c1=O)N1CCN(C(c2ccccc2)c2ccccc2)CC1

Activity [1]: 72%
Structure (SMILES): O=C(CN1CCN(Cc2ccccc2)CC1)c1c[nH]c2ccccc12
